Results taken from ChEMBL document CHEMBL4428107 (Bioorg Med Chem, 2016).

Columns and labels:
[1] = system: MCF7; experiment: Antiproliferative activity against human MCF7 cells assessed as reduction in cell viability after 72 hrs by MTS-PMS assay; details: MCF7, 72 h
[2] = system: MDA-MB-231; experiment: Antiproliferative activity against human MDA-MB-231 cells assessed as reduction in cell viability after 72 hrs by MTS-PMS assay; type: functional; details: MDA-MB-231, 72 h
Method in brief: (§1)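 MTS-PMS viability test. Cells were seeded at 3,000/well and left 24 h at 37 °C, 5% CO2, then exposed to compound for 72 h. Screening was at 50 μM for HCT116 and MCF-7 and […], with final DMSO ≤1%. MTS:PMS was mixed 20:1, added for 3 h, and absorbance read at 490 nm. At least two independent runs were done, each in triplicate.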

[3] = molecular target: Histone deacetylase 2 (Homo sapiens, UniProt Q92769); experiment: Inhibition of full length recombinant human HDAC2 expressed in baculovirus expression system using fluorogenic peptide RHKK(Ac) as substrate by fluorescence assay
Histone deacetylase 2, sequence (Q92769 whole entry): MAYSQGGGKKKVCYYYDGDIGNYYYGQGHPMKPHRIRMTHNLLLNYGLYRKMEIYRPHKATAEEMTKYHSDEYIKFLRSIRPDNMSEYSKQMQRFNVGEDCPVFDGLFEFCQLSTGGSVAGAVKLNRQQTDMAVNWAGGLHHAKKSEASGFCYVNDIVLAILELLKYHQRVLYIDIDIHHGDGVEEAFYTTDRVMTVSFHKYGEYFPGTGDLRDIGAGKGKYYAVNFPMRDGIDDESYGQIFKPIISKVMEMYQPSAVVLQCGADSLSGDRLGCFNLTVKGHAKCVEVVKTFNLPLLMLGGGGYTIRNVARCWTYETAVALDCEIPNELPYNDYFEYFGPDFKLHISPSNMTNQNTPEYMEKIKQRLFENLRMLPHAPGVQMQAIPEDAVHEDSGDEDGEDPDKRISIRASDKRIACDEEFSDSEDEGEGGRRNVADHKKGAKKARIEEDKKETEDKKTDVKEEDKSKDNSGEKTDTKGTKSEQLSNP

[4] = system: HCT-116; experiment: Antiproliferative activity against human HCT116 cells assessed as reduction in cell viability after 72 hrs by MTS-PMS assay; type: functional; details: Homo sapiens, HCT-116, 72 h; method in brief: as §1
[5] = Antiproliferative activity against human PBMC assessed as reduction in cell viability after 70 hrs by Quanti-blue assay; type: cell-based
Method in brief: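 QB fluorescence viability assay; hPBMCs purified by density centrifugation from purchased human blood, stored frozen, resuspended in RPMI-1640 with 10% heat-inactivated FBS, HEPES, pyruvate, non-essential amino acids and BME; seeded at 10^6 cells/mL. Compounds at 50 μM, 70 h plus 2 h with detection reagent; λex 530/λem 590 nm. Three independent repeats.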

[6] = Immunomodulatory activity in human TALL-104 cells assessed as effect on degranulation by measuring augmentation of CD3-stimulated anti-LAMP fluorescence at 100 uM preincubated for 30 mins followed by anti-LAMP addition and incubated for 50 mins in the dark by flow cytometric analysis relative to control; type: functional
[7] = system: MOLT-4; experiment: Antiproliferative activity against human MOLT4 cells assessed as reduction in cell viability after 70 hrs by Quanti-blue assay; type: functional; details: Homo sapiens, MOLT-4, 70 h
Method in brief: (§2)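 Quanti-Blue viability kit. HuT-78 and Molt-4 cells were grown in RPMI-1640 and seeded at 10^5 cells/mL. Compounds were screened at 50 μM for 70 h, with detection reagent present for the final 2 h. Fluorescence was read at ex 530/em 590 nm. IC50 from dose-response came from linear regression. Three independent runs.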

[8] = system: HuT78; experiment: Antiproliferative activity against human HUT78 cells assessed as reduction in cell viability after 70 hrs by Quanti-blue assay; type: functional; details: Homo sapiens, HuT78, 70 h; method in brief: as §2

Row | SMILES | GI50 [1] | GI50 [2] | IC50 [3] | GI50 [4] | GI50 at 70 h [5] | Activity [6] | GI50 [7] | GI50 [8]
1 | CCSC(=O)NCCCC(=O)NCCc1ccccc1 | > 50 µM | > 50 µM | > 1 µM | > 50 µM | > 50 µM | 76% | > 50 µM | > 50 µM
2 | O=C(CCCNC(=S)N1CCCC1=O)NCCc1ccccc1 | > 50 µM | > 50 µM | > 1 µM | > 50 µM | > 50 µM | 94% | > 50 µM | > 50 µM
3 | CCOC(=O)NCCCC(=O)Nc1nc(-c2cccc([N+](=O)[O-])c2)cs1 | > 50 µM | > 50 µM | > 1 µM | > 50 µM | > 50 µM | 58% | > 50 µM | > 50 µM
4 | CCOC(=O)NCCCC(=O)Nc1ccc(O[Si](C)(C)C(C)(C)C)cc1 | 13.8 µM | > 50 µM | > 1 µM | > 50 µM | > 50 µM | 171% | > 50 µM | > 50 µM
5 | O=C(CCCNC(=O)N1CCCC1=O)NCCc1ccccc1 | > 50 µM | > 50 µM | > 1 µM | > 50 µM | > 50 µM | 95% | > 50 µM | > 50 µM
6 | CCOC(=S)NCCCC(=O)NCCc1ccccc1 | > 50 µM | > 50 µM | > 1 µM | > 50 µM | > 50 µM | 105% | > 50 µM | > 50 µM
7 | CCOC(=O)NCCCC(=O)Nc1nccs1 | > 50 µM | > 50 µM | > 1 µM | > 50 µM | > 50 µM | 91% | > 50 µM | > 50 µM
8 | CCOC(=O)NCCCC(=O)Nc1ccc(CO[Si](C)(C)C(C)(C)C)cc1 | 23.7 µM | > 50 µM | > 1 µM | > 50 µM | > 50 µM | 126% | > 50 µM | > 50 µM
9 | CCOC(=O)NCCCCC(=O)NCc1ccccc1 | > 50 µM | > 50 µM | > 1 µM | > 50 µM | > 50 µM | 93% | > 50 µM | > 50 µM
10 | CCOC(=O)NCCc1ccccc1 | > 50 µM | > 50 µM | > 1 µM | > 50 µM | > 50 µM | 90% | > 50 µM | > 50 µM
11 | CCOC(=O)NCCC(=O)NCCc1ccccc1 | > 50 µM | > 50 µM | > 1 µM | > 50 µM | > 50 µM | 91% | > 50 µM | > 50 µM
12 | COC(=O)NCCCC(=O)NCCc1ccccc1 | > 50 µM | > 50 µM | > 1 µM | > 50 µM | > 50 µM | 81% | > 50 µM | > 50 µM
13 | CCCOC(=O)NCCCC(=O)NCCc1ccccc1 | > 50 µM | > 50 µM | > 1 µM | > 50 µM | > 50 µM | 94% | > 50 µM | > 50 µM
14 | COc1cccc2c1C(=O)c1c(O)c3c(c(O)c1C2=O)C[C@@](O)(C(=O)CO)C[C@@H]3O[C@H]1C[C@H](N)[C@H](O)[C@H](C)O1 [DOXORUBICIN] |  | 10.7 µM |  | 21.4 µM |  |  |  | 
15 | CCOC(=O)NCCCCCC(=O)Nc1ccccc1 | > 50 µM | > 50 µM | > 1 µM | > 50 µM | > 50 µM |  | > 50 µM | > 50 µM
16 | CC(C)(C)CC(=O)NCCCC(=O)NCCc1ccccc1 | > 50 µM | > 50 µM | > 1 µM | > 50 µM | > 50 µM | 73% | > 50 µM | > 50 µM
17 | CCOC(=O)NCCCC(=O)NCCC(C)C | > 50 µM | > 50 µM | > 1 µM | > 50 µM | > 50 µM | 88% | > 50 µM | > 50 µM
18 | C=CCOC(=O)NCCCC(=O)NCCc1ccccc1 | > 50 µM | > 50 µM | > 1 µM | > 50 µM | > 50 µM | 87% | > 50 µM | > 50 µM

Row | SMILES | GI50 [1] | GI50 [2] | IC50 [3] | GI50 [4] | GI50 at 70 h [5] | Activity [6] | GI50 [7] | GI50 [8]
19 | CCC(=O)NCCCC(=O)NCCc1ccccc1 | > 50 µM |  | > 1 µM | > 50 µM | > 50 µM | 91% | > 50 µM | > 50 µM
20 | CC(=O)SCCC(=O)NCCCC(=O)NCCc1ccccc1 | > 50 µM | > 50 µM | > 1 µM | > 50 µM | > 50 µM | 77% | > 50 µM | > 50 µM
21 | CC(=O)NCCCC(=O)NCCc1ccccc1 | > 50 µM | > 50 µM | > 1 µM | > 50 µM | > 50 µM | 83% | > 50 µM | > 50 µM
22 | O=C(CCCCCCC(=O)Nc1ccccc1)NO [VORINOSTAT] | 29.1 µM |  |  |  |  |  |  | 
23 | O=C(CCCNC(=O)c1ccccc1)NCCc1ccccc1 | > 50 µM | > 50 µM | > 1 µM | > 50 µM | > 50 µM | 85% | > 50 µM | > 50 µM
24 | CC(C)(C)OC(=O)NCCCC(=O)NCCc1ccccc1 | > 50 µM | > 50 µM | > 1 µM | > 50 µM | > 50 µM | 82% | > 50 µM | > 50 µM
25 | C#CCOC(=O)NCCCC(=O)NCCc1ccccc1 | > 50 µM | > 50 µM | > 1 µM | > 50 µM | > 50 µM | 105% | > 50 µM | > 50 µM
26 | CCOC(=O)NCCCC(=O)NCCNC(=O)OC(C)(C)C | > 50 µM | > 50 µM | > 1 µM | > 50 µM | > 50 µM | 95% | > 50 µM | > 50 µM
27 | O=C(CCCNC(=O)OCCF)NCCc1ccccc1 | > 50 µM | > 50 µM | > 1 µM | > 50 µM | > 50 µM | 92% | > 50 µM | > 50 µM
28 | CCNC(=O)NCCCC(=O)NCCc1ccccc1 | > 50 µM | > 50 µM | > 1 µM | > 50 µM | > 50 µM | 106% | > 50 µM | > 50 µM
29 | CCOC(=O)NCCCC(=O)NCCc1cccc(Cl)c1 | > 50 µM | > 50 µM | > 1 µM | > 50 µM | > 50 µM | 75% | > 50 µM | > 50 µM
30 | CCCCOC(=O)NCCCC(=O)NCCc1ccccc1 | > 50 µM | > 50 µM | > 1 µM | > 50 µM | > 50 µM | 101% | > 50 µM | > 50 µM
31 | CCNC(=O)OCCCC(=O)NCCc1ccccc1 | > 50 µM | > 50 µM | > 1 µM | > 50 µM | > 50 µM | 100% | > 50 µM | > 50 µM
32 | O=C(CCCNC(=O)OCc1ccccc1)NCCc1ccccc1 | > 50 µM | > 50 µM | > 1 µM | > 50 µM | > 50 µM | 79% | > 50 µM | > 50 µM
33 | CCOC(=O)NCCC(=O)NCCCCc1ccccc1 | > 50 µM | > 50 µM | > 1 µM | > 50 µM | > 50 µM | 83% | > 50 µM | > 50 µM
34 | CCOC(=O)NCCCCCC(=O)NCCc1ccccc1 | > 50 µM | > 50 µM | > 1 µM | > 50 µM | > 50 µM | 98% | > 50 µM | > 50 µM
35 | CCOC(=O)NCCCC(=O)NCCc1ccc(Cl)cc1 | > 50 µM | > 50 µM | > 1 µM | > 50 µM | > 50 µM | 85% | > 50 µM | > 50 µM
